ChEMBL document CHEMBL1153167, “Gastroprotective flavonoid constituents from Oroxylum indicum Vent” (Bioorg Med Chem Lett, 2010)
Activity calls are given as the source filed them. No cut-off for these calls is given here.

What was measured:
Assay type in all cases: functional, organism-based
Design in all cases: dose 25 mg/kg
Rattus norvegicus [1] = assay: Gastroprotective activity against aspirin-induced ulceritis in Wistar rat at 25 mg/kg, po pretreated 5 days before aspirin challenge measured after 24 hrs of fasting
In short: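 Rats, six per group, were dosed with test sample for five days, then given aspirin 200 mg/kg body weight suspended in 1% Tween-80. They were fasted 24 h and killed by cervical dislocation. Stomachs were opened along the greater curvature, washed with lukewarm saline and scored for ulcer index under a dissecting microscope. Read-out is % protection, mean ± SD.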

Rattus norvegicus [2] = assay: Gastroprotective activity against ethanol-induced ulceritis in 48 hrs fasted Wistar rat at 25 mg/kg, po pretreated 1 hr before ethanol challenge followed by pylorus ligation measured after 4 hrs
In short: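 Rats fasted 48 h, six per group, were dosed orally. Ethanol was given intragastrically 1 h later. One hour after the ethanol, the pylorus was ligated under anesthesia. Animals were killed 4 h after ligation and ulcers were indexed. Read-out is % protection, mean ± SD.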

Rattus norvegicus [3] = assay: Gastroprotective activity against cold restraint-induced ulceritis in Wistar rat at 25 mg/kg, po pretreated before cold restraination measured after 2 hrs
In short: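 After the oral dose, rats (six per group) were restrained at 4 °C for 2 h. The stomach was then opened along the greater curvature and severity was scored as mean ulcer index. Read-out is % protection, mean ± SD.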

Rattus norvegicus [4] = assay: Gastroprotective activity against pylorus ligation-induced ulcer in 48 hrs fasted Wistar rat at 25 mg/kg rat pretreated 1 hr before pylorus ligation measured after 4 hrs
In short: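 Rats fasted 48 h, six per group, were dosed as a 1% Tween-80 suspension at 1 mL per rat. After 1 h the pylorus was ligated under anesthesia. Animals were killed 4 h after ligation for evaluation. Read-out is % protection, mean ± SD.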

Row | SMILES | Activity (Rattus norvegicus [1]) | Activity (Rattus norvegicus [2]) | Activity (Rattus norvegicus [3]) | Activity (Rattus norvegicus [4])
1 | COc1ccc(-c2cc(=O)c3c(O)cc(OC)cc3o2)cc1 | inactive | inactive | inactive | inactive
2 | COc1c(O)cc2c(c1O)C(=O)C[C@@H](c1ccccc1)O2 | Active | Active | Active | Active
3 | O=c1cc(-c2ccccc2)oc2cc(O)cc(O)c12 | Active | Active | Active | Active
4 | COc1cc(O)c2c(=O)cc(-c3c(OC)cccc3O[C@H]3O[C@@H](CO)[C@H](O)[C@@H](O)[C@@H]3O)oc2c1 | inactive | inactive | inactive | inactive
5 | COc1c(O)cc2oc(-c3ccccc3)cc(=O)c2c1O | Active | Active | Active | Active
6 | COc1cc(O)c2c(=O)cc(-c3ccccc3)oc2c1 | inactive | inactive | inactive | inactive
